Results on one compound are retold here after paper PMC6477682 (Journal of the American Chemical Society, 2018).

One assay relates to S. aureus. The experiment in a line: Photoinactivation. The assay is classed as cell-based, Staphylococcus aureus. The following applies: at 1 µM and 2 µM, with and without photoirradiation (Figure 4c).
Another assay deals with LOS- A. baumannii cells. The experiment in a line: Photoinactivation of LOS- A. baumannii. The following applies: at the same concentrations, with and without photoirradiation (Figure 5c). The assay is classed as cell-based, Acinetobacter baumannii. In short, it runs like this: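 AB5075-derived LOS− strain grown to OD600~0.7, washed, diluted in PBS (pH 7.4) to ~1×10^8 cfu/mL, incubated 15 min with eosin-conjugated peptide (2 µM) or controls. Half the suspension irradiated 15 min with blue light (120 W lamp, fluorescein filter, 20X objective); the other half kept dark. Plated on LB agar + 10 µg/mL polymyxin b, 24 h. Killing from colony counts vs untreated PBS control; mean of two trials.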

The structures appear in SMILES notation.

Consider `O=C1OC2(c3ccccc31)c1cc(Br)c(O)c(Br)c1Oc1c2cc(Br)c(O)c1Br` [eosin], for which the “S. aureus cell death, controls” value with S. aureus was “did not elicit cell death”. Further, the “LOS- A. baumannii cell death, controls” value in the assay on LOS- A. baumannii cells is “did not elicit A. baumannii cell death”.
